Measured values from different studies.
Target: Adenosine receptor A1 (ADORA1, Homo sapiens, UniProt P30542)
One construct used (P30542 1-326): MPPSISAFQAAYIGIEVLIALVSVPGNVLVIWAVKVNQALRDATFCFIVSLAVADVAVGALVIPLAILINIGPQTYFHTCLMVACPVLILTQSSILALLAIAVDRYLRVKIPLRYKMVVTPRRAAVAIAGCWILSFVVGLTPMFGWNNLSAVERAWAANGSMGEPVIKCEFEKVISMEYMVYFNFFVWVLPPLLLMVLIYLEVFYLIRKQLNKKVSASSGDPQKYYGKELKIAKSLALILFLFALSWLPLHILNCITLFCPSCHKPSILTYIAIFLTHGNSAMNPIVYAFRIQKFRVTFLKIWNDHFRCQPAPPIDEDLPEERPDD

CNC(=O)[C@@]12C[C@@H]1[C@@H](n1cnc3c(NC)nc(C#C[c-]4cccc4)nc31)[C@H](O)[C@@H]2O.[Fe+2].c1cc[cH-]c1
inhibition (ligand displacement, radioligand; 10 µM, cell membranes): 25%

C=CN1CCCn2c1nc1c2c(=O)n(C)c(=O)n1C
inhibition (ligand displacement, radioligand; 10 µM, cell membranes): 21%

O[C@@H]1[C@H](O)CO[C@H]1n1cnc2c(NCc3cccc(F)c3)ncnc21
inhibition (ligand displacement, radioligand; 10 µM, cell membranes): 16%

Ic1cccc2cnccc12
inhibition (ligand displacement, radioligand; 10 µM): -5%

Cn1c(=O)[nH]c2nc[nH]c2c1=O
inhibition (ligand displacement, radioligand; 30 µM, cell membranes): 78%

O=C(c1ccc(Cl)cc1)N(Cc1ccccc1)C1CCCCC1
inhibition (cell-free assay; 10 µM): 1.7%

O=C(Nc1ccc(S(=O)(=O)N2CCC(Cl)CC2)cc1)c1ccc([N+](=O)[O-])o1
inhibition (ligand displacement, radioligand; 10 µM): 12%

CNc1ncnc2c1ncn2[C@@H]1OC[C@@H](O)[C@H]1O
inhibition (ligand displacement, radioligand; 10 µM, cell membranes): < 10%

O=C1N=C(N2CCCCN2)S/C1=C\c1ccc(F)cc1O
inhibition (ligand displacement, radioligand; 10 µM): < 10%

Oc1cccc(Nc2nc(-c3ccc(F)cc3F)cs2)c1
inhibition (cell-free assay; 10 µM): 46.5%

CNc1nc(Cl)nc2c1ncn2[C@@H]1OC[C@@H](O)[C@H]1O
inhibition (ligand displacement, radioligand; 10 µM, cell membranes): < 10%
